# Assay results as given in ChEMBL document CHEMBL1140339, “Spiro and dispiro-1,2,4-trioxolanes as antimalarial peroxides: charting a workable structure-activity relationship using simple prototypes” (J Med Chem, 2005).
# Columns and labels:
# Mus musculus [1] = assay: Antimalarial activity (10 mg/kg, peroral) given 1 day post infection of mice (Mus musculus) with Plasmodium berghei is its ability to reduce parasitaemia on day 3 post infection; type: functional
# Method in brief: (§1)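 P. berghei-infected MORO mice, groups of three, treated 1 day postinfection with a single dose (100 or 10 mg/kg, po or sc) dissolved or suspended in 3% ethanol/7% Tween-80. Activity is percent reduction in parasitemia on day 3 postinfection versus untreated controls. Survival time is compared with an untreated control group. Individual measurements generally differed by less than 10%.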
# Mus musculus [2] = assay: Antimalarial activity (10 mg/kg, subcutaneously) given 1 day post infection of mice (Mus musculus) with Plasmodium berghei is its ability to reduce parasitemia on day 3 post infection; type: functional; method in brief: as §1
# Plasmodium falciparum [3] = assay: In vitro inhibition of chloroquine-resistant Plasmodium falciparum K1; type: functional, organism-based
# Plasmodium falciparum [4] = assay: In vitro inhibition of chloroquine-sensitive Plasmodium falciparum NF54; type: functional, organism-based
# Mus musculus [5] = assay: Survival of mice to 30-day postinfection with Plasmodium berghei upon 10 mg/kg peroral dose was determined; type: functional; settings: route oral; method in brief: as §1
# Mus musculus [6] = assay: Survival of mice to 30-day postinfection with Plasmodium berghei upon 10 mg/kg upon subcutaneous dose was determined; type: functional; method in brief: as §1
# Mus musculus [7] = assay: Antimalarial activity (100 mg/kg, peroral) given 1 day post infection of mice (Mus musculus) with Plasmodium berghei is its ability to reduce parasitaemia on day 3 post infection; type: functional; method in brief: as §1
# Mus musculus [8] = assay: Antimalarial activity (100 mg/kg, subcutaneously) given 1 day post infection of mice (Mus musculus) with Plasmodium berghei is its ability to reduce parasitemia on day 3 post infection; type: functional; method in brief: as §1
# Mus musculus [9] = assay: Survival of mice to 30-day postinfection with Plasmodium berghei upon 100 mg/kg peroral dose was determined; type: functional; settings: route oral; method in brief: as §1
# Mus musculus [10] = assay: Survival of mice to 30-day postinfection with Plasmodium berghei upon 100 mg/kg upon subcutaneous dose was determined; type: functional; method in brief: as §1
# Plasmodium falciparum [11] = assay: Anti-parasitic effect against Plasmodium berghei in mice (Mus musculus) after 4 days at 100 mg/kg/day (T/A Tween 80) peroral dose in Peters suppressive assay; type: functional, organism-based; parameters: route oral
# Plasmodium falciparum [12] = assay: Antiparasitic effect against Plasmodium berghei infected mice (Mus musculus) after 100 mg/kg peroral (SSV) dose after 3 days; type: functional; settings: route oral
# Plasmodium falciparum [13] = assay: Antiparasitic effect against Plasmodium berghei infected mice (Mus musculus) after 100 mg/kg peroral (T/A Tween-80) dose after 3 days; type: functional, organism-based; parameters: dose 100 mg/kg, route oral; method in brief: as §1
# [14] = Plasma half life period after intravenous administration ( 30 mg/kg ); type: ADME, organism-based, Mus musculus; parameters: dose 30 mg/kg, route intravenous
# Method in brief: (§2)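 Conscious, free-moving rats (n = 3 per group) were jugular- and carotid-cannulated the day before dosing under isoflurane, then fasted overnight. The iv dose was a 5 min jugular infusion in aqueous 0.1 M Captisol (10, 20 or 30 mg/kg). The oral dose was given by gavage as a suspension in 0.5% CMC/0.4% polysorbate 80/0.5% benzyl alcohol/0.9% NaCl (30, 50 or 80 mg/kg). Carotid blood was sampled over 7 h and plasma was obtained by centrifugation.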
# [15] = Bioavailability obtained after oral administration of 80 mg/kg; type: ADME, organism-based, Mus musculus; settings: in vivo; method in brief: as §2
# [16] = Plasma clearance after intravenous administration of 30 mg/kg; type: ADME, organism-based, Mus musculus; parameters: dose 30 mg/kg, route intravenous; method in brief: as §2
# [17] = Volume distribution after intravenous administration of 30 mg/kg; type: ADME, organism-based, Mus musculus; parameters: dose 30 mg/kg, route intravenous; settings: in vivo; method in brief: as §2
# Mus musculus [18] = assay: Effective dose required to reduce the parasitemia in mice when compound administered with Tween-80 after 3 day postinfection; type: functional
# Mus musculus [19] = organism: Mus musculus; assay: Effective dose required to reduce the parasitemia in mice by suppressive test after 4 day postinfection; type: functional
# Method in brief: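 Peters 4-day suppressive test in P. berghei-infected mice with multiple daily oral doses. ED50/ED90 are given in (mg/kg)/day.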
# [20] = Oral bioavailability (dose 50 mg/kg); settings: rat, in vivo
# [21] = Plasma clearance after intravenous administration of 10 mg/kg; settings: rat
# [22] = Volume distribution after intravenous administration of 10 mg/kg; settings: rat, in vivo
# [23] = Plasma half life period after intravenous administration ( 10 mg/kg ); settings: rat
# Mus musculus [24] = assay: Effective dose required to reduce the parasitemia in mice when compound administered with SSV after 3 day postinfection; type: functional
# Mus musculus [25] = assay: Survival of mice to 30-day postinfection with Plasmodium berghei upon 10 mg/kg upon peroral dose was determined; type: functional; settings: route oral; method in brief: as §1
# [26] = Volume distribution after intravenous administration of 20 mg/kg; settings: rat, in vivo
# [27] = Plasma half life period after intravenous administration ( 20 mg/kg); settings: rat, in vivo
SMILES,Reduction (Mus musculus [1]),Reduction (Mus musculus [2]),IC50 (Plasmodium falciparum [3]),IC50 (Plasmodium falciparum [4]),Survival (Mus musculus [5]),Survival (Mus musculus [6]),Reduction (Mus musculus [7]),Reduction (Mus musculus [8]),Survival (Mus musculus [10]),also measured
CC1(C)CC(C)(C)CC2(C1)OOC1(O2)C2CC3CC(C2)CC1C3 (stereo unspecified),88%,99.9%,3.1 ng/mL,0.005 µg/mL,7 days,97 days,–,–,–,–
C1C2CC3CC1CC(C2)C31OOC2(O1)C1CC3CC(C1)CC2C3 (stereo unspecified),–,–,950 ng/mL,0.779 µg/mL,–,–,0%,0%,5.3 days,Survival (Mus musculus [9]): 5.3 days
C1CCC2(CC1)OOC1(CCCCC1)O2,–,–,100 ng/mL,0.504 µg/mL,–,–,0%,0%,5.3 days,Survival (Mus musculus [9]): 5.3 days
CC1(C)COC2(CCC3(CC2)OOC2(CC(C)(C)CC(C)(C)C2)O3)OC1,0%,0%,–,–,5.7 days,5.7 days,–,–,–,–
CC1(C)COC2(CCC3(CC2)OOC2(O3)C3CC4CC(C3)CC2C4)OC1 (stereo unspecified),–,>99.99%,–,–,11.4 days,18 days,–,–,–,EC50 (Plasmodium falciparum [11]): 1.8 (mg/kg)/day; EC90 (Plasmodium falciparum [12]): 6.2 (mg/kg)/day; EC50 (Plasmodium falciparum [13]): 1.5 (mg/kg)/day; half-life [14]: 155 min; bioavailability [15]: 0.73%; clearance [16]: 83 mL/min/kg; Vd [17]: 18 L/kg
c1ccc(CC2(Cc3ccccc3)OOC3(O2)C2CC4CC(C2)CC3C4)cc1 (stereo unspecified),88%,99.7%,3.1 ng/mL,0.003 µg/mL,6.7 days,8 days,–,–,–,–
CCOC(=O)N1CCC2(CC1)OOC1(O2)C2CC3CC(C2)CC1C3 (stereo unspecified),99.5%,99.9%,0.29 ng/mL,0.00057 µg/mL,7.7 days,8.9 days,–,–,–,ED90 (Mus musculus [18]): 5.5 (mg/kg)/day; ED90 (Mus musculus [19]): 2 (mg/kg)/day; bioavailability [20]: 1.5%; clearance [21]: 47 mL/min/kg; Vd [22]: 23 L/kg; half-life [23]: 344 min
O=C1CCC2(CC1)OOC1(CCCCC1)O2,–,–,15 ng/mL,0.039 µg/mL,–,–,0%,0%,5 days,Survival (Mus musculus [9]): 5 days
C1CCC2(CC1)COC1(O2)C2CC3CC(C2)CC1C3 (stereo unspecified),–,–,> 1000 ng/mL,> 1 µg/mL,–,–,0%,0%,5.6 days,Survival (Mus musculus [9]): 5.6 days
CC(C)C1CCC2(CC1)OOC1(O2)C2CC3CC(C2)CC1C3 (stereo unspecified),99%,9.89%,1.4 ng/mL,0.002 µg/mL,7.3 days,9 days,–,–,–,–
Fc1ccc(C2(c3ccc(F)cc3)OOC3(CCC(c4ccccc4)CC3)O2)cc1 (stereo unspecified),0%,0%,–,–,5.3 days,5.7 days,–,–,–,–
O=C1CCC2(CC1)OOC1(O2)C2CC3CC(C2)CC1C3 (stereo unspecified),94%,99.7%,0.48 ng/mL,0.00073 µg/mL,–,8.6 days,>99.99%,>99.99%,30 days,ED50 (Mus musculus [18]): 3.5 (mg/kg)/day; ED90 (Mus musculus [18]): 7 (mg/kg)/day; ED50 (Mus musculus [24]): 8.7 (mg/kg)/day; ED90 (Mus musculus [24]): 12 (mg/kg)/day; ED50 (Mus musculus [19]): 1.5 (mg/kg)/day; ED90 (Mus musculus [19]): 6.1 (mg/kg)/day; Survival (Mus musculus [9]): 10.7 days; Survival (Mus musculus [25]): 7.1 days; Vd [26]: 12 L/kg; T1/2 [27]: 117 min
CC1(C)COC2(CCC3(CC2)OOC2(O3)C3CCCC2CCC3)OC1 (stereo unspecified),1%,6%,41 ng/mL,0.049 µg/mL,5 days,5.3 days,–,–,–,–
C1CC2(CCO1)OOC1(O2)C2CC3CC(C2)CC1C3 (stereo unspecified),35%,99.6%,–,–,6 days,–,–,–,7.7 days,–
CCCC1CCC2(CC1)OOC1(O2)C2CC3CC(C2)CC1C3 (stereo unspecified),–,–,1.1 ng/mL,0.0021 µg/mL,8.4 days,16.5 days,–,–,–,–
C1CCCCCC2(CCCCC1)OOC1(O2)C2CC3CC(C2)CC1C3 (stereo unspecified),–,90%,–,–,7.4 days,–,–,–,7 days,–
O=S1(=O)CCC2(CC1)OOC1(O2)C2CC3CC(C2)CC1C3 (stereo unspecified),77%,97%,–,–,7 days,7.3 days,–,–,–,–
CC(C)(C)C1CCC2(CC1)OOC1(O2)C2CC3CC(C2)CC1C3 (stereo unspecified),0%,0%,63 ng/mL,0.084 µg/mL,5 days,5.3 days,–,–,–,–
OC1CCC2(CC1)OOC1(O2)C2CC3CC(C2)CC1C3 (stereo unspecified),79%,91%,–,–,6.7 days,8.7 days,–,–,–,–
c1ccc(C2(c3ccccc3)CCC3(CC2)OOC2(O3)C3CC4CC(C3)CC2C4)cc1 (stereo unspecified),0%,0%,42 ng/mL,0.06 µg/mL,5.3 days,5.7 days,–,–,–,–
C1CCC2(CC1)OCC1(O2)C2CC3CC(C2)CC1C3 (stereo unspecified),–,–,> 1000 ng/mL,> 1 µg/mL,–,–,0%,0%,5.6 days,Survival (Mus musculus [9]): 5.8 days
CC1(C)CCC2(CC1)OOC1(O2)C2CC3CC(C2)CC1C3 (stereo unspecified),80%,–,2.3 ng/mL,0.0035 µg/mL,6.7 days,11.7 days,–,–,–,–
c1ccc(C2(c3ccccc3)OOC3(O2)C2CC4CC(C2)CC3C4)cc1 (stereo unspecified),68%,92%,2.3 ng/mL,0.0026 µg/mL,6 days,7 days,–,–,–,–
CC(C)(C)C1CCC2(CC1)OOC1(CCC(c3ccccc3)CC1)O2 (stereo unspecified),–,–,77 ng/mL,0.062 µg/mL,0 days,–,–,–,–,–
c1ccc(C2CCC3(CC2)OOC2(O3)C3CCCC2CCC3)cc1 (stereo unspecified),0%,0%,> 100 ng/mL,> 0.1 µg/mL,5 days,5 days,–,–,–,–
C1CCC2(CC1)OOC1(O2)C2CC3CC(C2)CC1C3 (stereo unspecified),94%,>99.99%,–,–,–,–,>99.99%,>99.99%,28 days,Survival (Mus musculus [9]): 14.3 days; Survival (Mus musculus [25]): 7.2 days
CO[C@H]1O[C@@H]2O[C@@]3(C)CC[C@H]4[C@H](C)CC[C@@H]([C@H]1C)[C@@]24OO3,98%,99.78%,–,–,–,–,99.95%,>99.99%,14.7 days,ED50 (Mus musculus [18]): 2 (mg/kg)/day; ED90 (Mus musculus [18]): 4.3 (mg/kg)/day; ED50 (Mus musculus [24]): 2.7 (mg/kg)/day; ED90 (Mus musculus [24]): 6.2 (mg/kg)/day; ED50 (Mus musculus [19]): 3.1 (mg/kg)/day; Survival (Mus musculus [9]): 14.7 days; bioavailability [20]: 1.4%; clearance [21]: 114 mL/min/kg; Vd [22]: 8 L/kg; half-life [23]: 52 min
C[C@@H]1CC[C@H]2[C@@H](C)C(=O)O[C@@H]3O[C@@]4(C)CC[C@@H]1[C@]32OO4 [ARTEMISININ],–,–,1.6 ng/mL,–,–,–,98%,>99.99%,14 days,–
C[C@H]1[C@H](OC(=O)CCC(=O)O)O[C@@H]2O[C@@]3(C)CC[C@H]4[C@H](C)CC[C@@H]1[C@@]24OO3 [ARTESUNATE],65%,65%,–,–,6.8 days,6.8 days,–,–,–,ED50 (Mus musculus [18]): 5 (mg/kg)/day; ED90 (Mus musculus [18]): 13 (mg/kg)/day; ED50 (Mus musculus [24]): 5.9 (mg/kg)/day; ED90 (Mus musculus [24]): 21 (mg/kg)/day; ED50 (Mus musculus [19]): 2.4 (mg/kg)/day; ED90 (Mus musculus [19]): 13 (mg/kg)/day
CCN(CC)CCCC(C)Nc1ccnc2cc(Cl)ccc12 (stereo unspecified) [CHLOROQUINE],–,–,–,–,–,–,–,–,–,ED50 (Mus musculus [24]): 1.9 (mg/kg)/day; ED90 (Mus musculus [24]): 4.2 (mg/kg)/day
